Assay results taken from ChEMBL document CHEMBL1123255, “Synthesis of Pro-Leu-Gly-NH2 analogues modified at the prolyl residue and evaluation of their effects on the receptor binding activity of the central dopamine receptor agonist, ADTN” (J Med Chem, 1986).
Square brackets hold non-standard residues; d marks the D form. Peptide text beside a SMILES is read from it. pGlu = O=C1CC[C@@H](C(=O)O)N1; Pip = O=C(O)[C@@H]1CCCCN1; Thz = O=C(O)[C@@H]1CSCN1; Aze = O=C(O)[C@@H]1CCN1

Columns and labels:
Assay type in all cases: protein assay
[1] = molecular target: T1, Dopamine receptor (Bos taurus) (UniProt Q95136+P20288); experiment: Compound was tested for enhancement of the binding of [3H]-ADTN to dopamine receptors at concentration of 10 nM
In short: (§1)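 Bovine caudate homogenized in 50 mM Tris-HCl pH 7.7, centrifuged twice at 40000g, resuspended in 50 mM Tris pH 7.1 with 0.1% ascorbate, 120 mM NaCl, 5 mM KCl, 2 mM CaCl2, 10 μM pargyline. 0.4-0.6 mg protein, 8 nM [3H]ADTN, peptide at 1, 10 or 100 nM; 10 min, 37 °C, triplicate; GF/B filtration, scintillation counting. Specific binding defined with 1 μM (d)-butaclamol; % enhancement over no-drug basal.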

[2] = molecular target: T1, Dopamine receptor (Bos taurus); experiment: Compound was tested for enhancement of the binding of [3H]ADTN to dopamine receptors at concentration of 100 nM; in short: as §1
[3] = molecular target: T1, Dopamine receptor (Bos taurus); experiment: Compound was tested for enhancement of the binding of [3H]ADTN to dopamine receptors at concentration of 1 nM; in short: as §1

| Structure (SMILES) | Enhancement [1] | Enhancement [2] | Enhancement [3] |
| --- | --- | --- | --- |
| CC(C)C[C@H](NC(=O)[C@@H]1CCN1)C(=O)NCC(N)=O (H-[Aze]-Leu-Gly-NH2) | 40% | 42% | 19% |
| CC(C)C[C@H](NC(=O)[C@@H]1CCC(=O)N1)C(=O)NCC(N)=O ([pGlu]-Leu-Gly-NH2) | 26.5% | 36.4% | 13.5% |
| CC(C)C[C@H](NC(=O)[C@@H]1CCCN1)C(=O)NCC(N)=O (stereo in doubt; 2) | 25% | 33% | 18% |

Second part, the compound after the results:

| Enhancement [1] | Enhancement [2] | Enhancement [3] | Structure (SMILES) |
| --- | --- | --- | --- |
| 40% | 55% | 12.4% | CC(C)C[C@H](NC(=O)[C@@H]1C=CCN1)C(=O)NCC(N)=O |
| 13% | 14.4% | 9.5% | CC(C)C[C@H](NC(=O)[C@H]1C=CCN1)C(=O)NCC(N)=O |
| 38.7% | 58.7% | 17% | CC(C)C[C@H](NC(=O)[C@@H]1CCCCN1)C(=O)NCC(N)=O (H-[Pip]-Leu-Gly-NH2) |
| 8.5% | 9.5% | 7% | CC(C)C[C@H](NC(=O)[C@@H]1CSCN1)C(=O)NCC(N)=O (H-[Thz]-Leu-Gly-NH2) |
| 28% | 46.2% | 16% | CC(C)C[C@H](NC(=O)[C@@H]1CCCN1)C(=O)NCC(N)=O (stereo in doubt; 1) |
